Sampled rows, rich in hits. Any-hit rate of the full collection: about 3.5%.
MrgX1 agonist: activates human MrgX1 receptor signaling; Q96LB2; MrgX1-HEK293 cells, Fluo-4 calcium fluorescence, agonist mode; stronger effect = higher value; B-score at 10 µM; 310,000 tested, 0.44% active; AID 588627;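 active means calcium response B-score plate-corrected fluorescence ratio at least 3 library SD, with starting fluorescence B-score inside 5 SD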
Target sequence (Q96LB2 whole entry, looked up): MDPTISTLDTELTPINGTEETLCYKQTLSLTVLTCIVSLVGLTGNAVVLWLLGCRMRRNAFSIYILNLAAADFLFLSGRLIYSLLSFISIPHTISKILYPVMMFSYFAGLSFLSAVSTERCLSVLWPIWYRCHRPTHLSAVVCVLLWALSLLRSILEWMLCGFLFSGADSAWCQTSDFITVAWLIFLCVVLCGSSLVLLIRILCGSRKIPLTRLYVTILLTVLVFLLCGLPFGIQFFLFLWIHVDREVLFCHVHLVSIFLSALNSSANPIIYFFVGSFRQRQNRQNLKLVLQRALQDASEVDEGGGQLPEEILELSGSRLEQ
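Assay system: MrgX1-expressing HEK293 cells / Amount: fifteen thousand cells per well / Doses: test compound in the initial addition of three / Timing: cells plated overnight, dye loaded 0.5 h 37 °C, 0.5 h room temperature / Technique: kinetic calcium dye fluorescence, Fluo-4 NW / Control set: positive and negative controls per plate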
RGS4 pot: RGS4 potentiation or activation. HEK293 M3R/inducible RGS4, carbachol calcium flux Fluo4; stronger effect = lower value. B-score at 10 µM. 310,000 tested, 0.92% active;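 active means B-score of the integrated calcium signal more than 4 SD below the library mean, with starting fluorescence not abnormally high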;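 further: negative B-score means reduced calcium response which marks RGS4 activation or potentiation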
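Assay system: Inducible-RGS4 HEK293 cells carrying M3 receptor | Schedule: Compound preincubation 20 min at room temperature before agonist | Signal: Kinetic calcium fluorescence imaging with Fluo4-AM dye, 2 µM | Read-out basis: B score from integrated fluorescence ratio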
MrgX1 antag: human MrgX1 receptor antagonism, primary screen; AID 588676; MRGX1-HEK293 calcium flux, Fluo-4, BAM8-22 antagonism; stronger effect = lower value; B-score at 10 µM; 310,000 tested, 1.3% active; Q96LB2;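 active means calcium-response B-score plate-corrected more than 3 library SD below zero, starting fluorescence within 5 deviations, no agonist response on first addition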;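 further: peak minus trough fluorescence over baseline after final BAM8-22 challenge near maximal dose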
RGS4 block: human RGS4 inhibition | AID 463165 | 310,000 tested, 0.45% active | HEK293 M3R/RGS4 inducible, Fluo-4 calcium flux; stronger effect = higher value; triggered by carbachol at its EC20 | P49798 | B-score at 10 µM;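 active means B-score, a plate-corrected calcium signal, over three deviations above library mean, with baseline fluorescence within five deviations of library mean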;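 further: RGS4 expression induced by doxycycline in cells with stable M3 receptor; B-score is computed from the integrated fluorescence ratio over baseline after carbachol; higher B-score means a larger calcium signal and so more RGS4 inhibition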
Target sequence (P49798 whole entry, looked up): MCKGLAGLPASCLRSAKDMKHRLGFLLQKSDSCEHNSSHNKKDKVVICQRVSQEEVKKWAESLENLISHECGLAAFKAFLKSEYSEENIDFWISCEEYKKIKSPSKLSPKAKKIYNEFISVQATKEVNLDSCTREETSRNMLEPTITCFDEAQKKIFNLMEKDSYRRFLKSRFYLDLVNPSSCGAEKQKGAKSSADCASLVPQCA
MrgX1 allo act: human MrgX1 positive allosteric modulation, primary screen. Q96LB2. MrgX1-HEK293, Fluo-4 calcium flux, FDSS; stronger effect = higher value. B-score at 10 µM. 310,000 tested, 0.63% active. AID 588675;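 active means plate-corrected calcium response at least 3 library SD above typical, normal starting fluorescence, not activating the receptor alone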;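 further: compound read alongside a low EC10 to EC30 dose of BAM8-22 agonist; peak minus trough fluorescence over baseline measured at the second addition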
MrgX1 antag conf: human MrgX1 receptor antagonism, re-confirmation screen; remaining BAM8-22 calcium response % of control (stronger effect = lower value), % at 10 µM; AID 602420; shares compounds with MrgX1 antag; 2,300 tested, 19% active; MrgX1-HEK293, BAM8-22 calcium flux, Fluo-4; stronger effect = lower value;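 active means remaining agonist calcium response no higher than 100% minus 3 SD of agonist-only control wells, with starting fluorescence near control levels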;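 further: agonist BAM8-22 given at a near maximal EC90 to ECmax level; peak minus minimum fluorescence divided by baseline after agonist addition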
HEK293 Ca flux: activity in parental HEK293 cells lacking MrgX1. fluorescence ratio F(max-min)/F0 at 10 µM. Fluo-4 calcium fluorescence, FDSS. 4,000 tested, 2% active. shares compounds with MrgX1 antag;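 active means duplicate-averaged calcium fluorescence ratio at least three times the standard deviation of buffer wells, a nonspecific response in parental cells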
HEK293 Ca counter: MrgX1 allosteric activator counter-screen hit in parental HEK293 cells. shares compounds with MrgX1 antag. parental HEK293 calcium flux, Fluo-4 fluorescence ratio; stronger effect = higher value. fluorescence ratio F(max-min)/F0 at 10 µM. 4,000 tested, 0.4% active. AID 624114;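 active means calcium fluorescence ratio, averaged over duplicates, at least 3 SD of the buffer-well ratio, meaning a nonspecific response in receptor-free cells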;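 further: untransfected parental HEK293 lacking MrgX1 used as counterscreen for MrgX1 allosteric activators; fluorescence change taken during the second addition on a kinetic imager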
HEK293 Ca cntr2: counter-screen for MrgX1 activators: effect in parental HEK293 cells | shares compounds with MrgX1 antag | Fluo-4 calcium fluorescence (FDSS); stronger effect = higher value | fluorescence ratio F(max-min)/F0 at 10 µM | 4,000 tested, 8.7% active | AID 624115;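 active means calcium fluorescence ratio at least three times the spread of buffer wells, meaning a non-specific response in parental cells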
* = called active by the depositor; i = inactive; x = no result shown.

SMILES	MrgX1 agonist	RGS4 pot	MrgX1 antag	RGS4 block	MrgX1 allo act	MrgX1 antag conf	HEK293 Ca flux	HEK293 Ca counter	HEK293 Ca cntr2
Cc1ccc(C(=O)N/C(=C/c2cccnc2)C(=O)NCc2ccco2)cc1	i	i	i	i	i	x	x	x	x
Cc1csc(Sc2nc3c(c(=O)[nH]c(=O)n3C)n2Cc2ccccc2Cl)n1	i	i	-8.8*	i	i	i	i	i	i
COc1ccc(OC)c(NC(=O)Nc2cccc3ccccc23)c1	i	i	-4.6*	i	i	i	i	i	i
Cc1cc(C)cc(NC(=S)Nc2ccc(Cl)c(Cl)c2)c1	i	i	i	i	i	x	x	x	x
COc1ccc2[nH]c(=O)c(CN(c3ccc(C)c(C)c3)S(C)(=O)=O)cc2c1	i	i	-4.5*	i	i	i	i	i	i
COc1ccc(S(=O)(=O)N2CCOC23CCN(S(C)(=O)=O)CC3)cc1	i	i	i	i	i	x	x	x	x
CCCCC1=CC2=CC(=O)C(C)(OC(=O)c3ccc(Cl)nc3)C(=O)C2=CO1 (stereo not given)	i	i	i	i	i	x	x	x	x
COc1cccc(C(O)c2nc3ccccc3n2C(C)C)c1 (stereo not given)	i	i	-6.3*	i	i	i	i	i	i
Cc1ccc(-c2nn(-c3ccc(F)cc3)cc2C(=O)N(C)CC(=O)Nc2ccc(N3CCOCC3)cc2)cc1	i	i	i	i	i	x	x	x	x
CC(C)(C)c1ccc(C(=O)N2CCC(C(=O)NCc3ccncc3)CC2)cc1	i	i	-5.2*	i	i	i	i	i	i
CC(=O)c1ccc(-n2c(CCC(=O)O)ccc2-c2cccs2)cc1	i	i	i	i	i	x	x	x	x
COC(OC)c1ccnc(-c2ccc(OC(=O)c3ccccc3)cc2)n1	i	i	-9.2*	i	i	i	i	i	i
CCN(CC)c1ccc(NC(=S)NC(=O)c2cccs2)cc1	i	i	i	i	i	x	x	x	x
COc1cc(/C=C2\C(=N)N3N=C(S(C)(=O)=O)SC3=NC2=O)cc(OC)c1OCCOc1ccc(C)cc1	i	i	i	i	i	x	x	x	x
O=C(/C(=C(\O)c1ccccc1)c1ncc[nH]1)c1ccccc1	i	i	-9.7*	i	i	i	i	i	i
O=C(O)c1c[nH]c2c(C(F)(F)F)cccc2c1=O	i	i	-7.4*	i	i	i	i	i	i
Cc1ccc(F)c(NC(=O)c2c(-c3ccccc3)noc2C)c1	i	i	i	i	i	x	x	x	x
Cc1cccc(C)c1NC(=O)NC1CC2CCC(C1)N2Cc1cccs1 (stereo not given)	i	i	-7.5*	i	i	i	i	i	i
O=C(O)c1cccc(Nc2nc(Nc3ccccc3)nc(N3CCCC3)n2)c1	i	i	i	i	i	x	x	x	x
CC(=O)c1cccc(NC(=O)Nc2ccc3c(c2)N(C)C(=O)CS3)c1	i	i	-9*	i	i	3.0%*	i	i	i
CCC(=O)Nc1ccc(S(=O)(=O)N2CCc3ccccc3C2)cc1	i	i	-7.9*	i	i	i	i	i	i
COc1ccc(CC(=O)Nc2cc(=O)n(C)c(=O)n2C)cc1	i	i	-7.7*	i	i	i	i	i	i
COc1nccc(Nc2ccccc2)c1C#N	i	x	i	x	i	x	x	x	x
O=C(CCc1ccncc1)N1CCCC(Nc2ccc(F)c(F)c2)C1 (stereo not given)	i	i	i	i	i	x	x	x	x
CCOc1ccc(CCNC(=O)COC(=O)CNS(=O)(=O)c2ccc(NC(C)=O)cc2)cc1OCC	i	i	i	i	i	x	x	x	x
SMILES	MrgX1 agonist	RGS4 pot	MrgX1 antag	RGS4 block	MrgX1 allo act	MrgX1 antag conf	HEK293 Ca flux	HEK293 Ca counter	HEK293 Ca cntr2
Cc1cccc(CN2CCN(C(=S)Nc3ccccc3)CC2)c1	i	i	-5*	i	i	i	i	i	i
COc1cccc(CN(C(=O)c2ccco2)C2CCS(=O)(=O)C2)c1 (stereo not given)	i	i	-4.8*	i	i	i	i	i	i
CCOc1ccc(CCNc2nc3ccccc3n3cnnc23)cc1OCC	i	i	i	i	i	x	x	x	x
CCOC(=O)c1ccc(NC(=O)CSc2nc(=O)n3cccc(C)c3n2)cc1	i	i	i	i	i	x	x	x	x
Cc1ccc(C(=O)NCC(=O)NC23CC4CC(CC(C4)C2)C3)cc1	i	i	i	i	i	x	x	x	x
CCn1c2ccccc2c2c3ncc4cccn4c3ccc21	i	i	-5.8*	i	i	78%*	i	i	i
COc1ccccc1-c1nnc(SCc2nc3ccccc3s2)n1C	i	i	-5.8*	i	i	i	i	i	i
Cc1cc(O)c(C(C)C)cc1N=Nc1ccccc1C(=O)O	i	i	i	i	i	x	x	x	x
COc1ccccc1CNC(=O)COC(=O)C1CCN(c2ccc(C(F)(F)F)cn2)CC1	i	i	-7.6*	i	i	i	i	i	i
CCOC(=O)c1cc2c(ccn2C)n1Cc1ccc(Cl)cc1	i	i	i	i	i	x	x	x	x
CCOc1ccc(N2CC(C(=O)N3CCN(c4ccccn4)CC3)CC2=O)cc1 (stereo not given)	i	i	-6.7*	i	i	i	i	i	i
COc1cccc(C(=O)NC(=S)Nc2ccc(N3CCCC3)cc2)c1	i	i	i	i	i	x	x	x	x
CC1Cc2ccccc2N1S(=O)(=O)c1cccc(C(=O)Nc2cccnc2)c1 (stereo not given)	i	i	-4.6*	i	i	i	i	i	i
Cc1cccc(NC(=O)CNCC(=O)Nc2cccc(C)c2C)c1C	i	i	i	i	i	x	x	x	x
COc1ccc(-c2cc(OC)c3c(C)oc(C)c3c(=O)c2)cc1OC	i	i	i	i	i	x	x	x	x
CSc1nc(SCC(=O)NCc2ccco2)c2c3c(sc2n1)CN(C)CC3	i	i	i	i	i	x	x	x	x
Cc1ccc(S(=O)(=O)c2nc(-c3cccs3)oc2SCC(N)=O)cc1	i	i	-7.1*	i	i	i	i	i	i

Screens deposited in PubChem BioAssay by Johns Hopkins Ion Channel Center.
